SMILES strings stand for the structures. Active and inactive are the calls of the source. No cut-off for these calls is given here.

Series [1] has as its target T1, Malate dehydrogenase, mitochondrial (Homo sapiens) (UniProt P40926).
T1 sequence (whole entry): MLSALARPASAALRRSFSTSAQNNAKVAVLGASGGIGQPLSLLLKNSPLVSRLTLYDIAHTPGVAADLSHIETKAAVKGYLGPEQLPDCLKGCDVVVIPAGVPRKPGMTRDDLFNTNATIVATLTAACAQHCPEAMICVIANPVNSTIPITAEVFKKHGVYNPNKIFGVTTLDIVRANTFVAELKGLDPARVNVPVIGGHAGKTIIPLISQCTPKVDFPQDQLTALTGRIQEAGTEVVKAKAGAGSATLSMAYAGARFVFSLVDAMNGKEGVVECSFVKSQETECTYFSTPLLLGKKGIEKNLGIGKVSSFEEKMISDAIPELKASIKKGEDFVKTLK
In words: Binding affinity to MDHM in human PC9 cells incubated for 1 hr by ABPP-SILAC assay. It counts as cell-based. In outline: (§1)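 PC-9 cells passaged at least six times in SILAC DMEM with 10% dialyzed FBS plus 100 µg/mL light or 13C/15N-labeled Arg/Lys. Heavy cells got ABPP probe (1 µM) and light cells DMSO, 1 h at 37 °C. Cells mixed 1:1, sonicated, spun at 100,000g, protein normalized to 1 mg/mL. Click biotin-azide, streptavidin bead pulldown 16 h at 4 °C, SDS-PAGE, on-bead trypsin digestion, LC-MS/MS.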

The target of series [2] is Alpha-enolase (Homo sapiens) (UniProt P06733). The experiment in a line: Binding affinity to ENOA in human PC9 cells incubated for 1 hr by ABPP-SILAC assay. Type of series: cell-based. In outline:
as §1

Series [3] concerns the target T2, Pyruvate kinase PKM (Homo sapiens, UniProt P14618). In words: Binding affinity to recombinant human N-terminal His6-tagged PKM2 expressed in Escherichia coli BL21 (DE3) assessed as Cys317-adduct formation by NanoLC-MS/MS analysis. In outline: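 In-house His-tag PKM2 from E. coli BL21(DE3), purified by Ni-NTA then Superdex 200, treated with compound. Reduced with 30 mM DTT at 37 °C for 1 h, alkylated with 30 mM iodoacetamide for 1 h in the dark, trypsin 1:30 w/w overnight at 37 °C. Digests from 6 experiments pooled, 48 nanoLC-MS/MS runs in data-dependent mode, Orbitrap MS1.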

For series [4], the target named is T3, Phosphoenolpyruvate carboxykinase [GTP], mitochondrial (Homo sapiens) (UniProt Q16822).
T3 sequence (whole entry): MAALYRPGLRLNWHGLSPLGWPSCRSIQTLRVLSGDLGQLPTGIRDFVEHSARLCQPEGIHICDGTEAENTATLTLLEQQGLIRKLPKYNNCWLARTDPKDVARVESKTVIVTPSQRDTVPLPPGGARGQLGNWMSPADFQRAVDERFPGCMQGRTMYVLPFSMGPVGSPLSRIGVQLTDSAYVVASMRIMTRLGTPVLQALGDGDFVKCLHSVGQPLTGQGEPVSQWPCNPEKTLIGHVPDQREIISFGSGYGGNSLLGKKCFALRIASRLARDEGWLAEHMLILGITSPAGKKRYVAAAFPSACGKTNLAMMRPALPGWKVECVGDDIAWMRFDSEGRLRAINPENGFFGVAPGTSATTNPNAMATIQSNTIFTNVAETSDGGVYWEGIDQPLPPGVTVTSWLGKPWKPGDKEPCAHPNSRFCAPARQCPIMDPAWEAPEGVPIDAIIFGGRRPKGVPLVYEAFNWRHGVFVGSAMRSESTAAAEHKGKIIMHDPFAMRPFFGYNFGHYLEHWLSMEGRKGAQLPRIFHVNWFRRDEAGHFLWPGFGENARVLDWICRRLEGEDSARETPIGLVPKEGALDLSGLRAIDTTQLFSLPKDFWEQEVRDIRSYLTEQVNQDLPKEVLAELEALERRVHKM
The experiment in a line: Binding affinity to PCKGM in human PC9 cells incubated for 1 hr by ABPP-SILAC assay. It counts as cell-based. The method, boiled down:
as §1

Series [5] addresses T2, Pyruvate kinase PKM. In words: Inhibition of PKM2 in human PC9 cells assessed as decrease in extracellular acidification rate preincubated for 4 hrs followed by glucose/oligomycin/2-DG addition and measured after 1 hr by seahorse XFe96 analyser based assay. It counts as cell-based. The method, boiled down:
(§2)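 PC-9 cells, 5 × 10^4 per well, seeded 24 h ahead, then treated with DMSO or compound at 0.25, 0.5 or 1 µM for 4 h at 37 °C. Cells held 1 h without CO2 in glycolysis medium. Seahorse glycolysis stress test with serial injections of 10 mM glucose, oligomycin and 50 mM 2-DG; ECAR and OCR recorded together. Six wells per point.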

Series [6] has as its system PC-9. In words: Induction of basal oxygen consumption rate in human PC9 cells at 0.25 to 1 uM measured after 4 hrs in absence of glucose by seahorse XF96 flux analyser based assay. Type of series: functional, cell-based. In outline: as §2
A short description of series [7]: Toxicity in athymic nude mouse xenografted with human PC9 cells assessed as reduction in body weight at 10 mg/kg, ip administered once daily for 25 days measured during compound dosing. The note with it: in vivo, 600 h. It counts as organism-based. The method, boiled down:
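Female nude mice, 6 weeks old, given s.c. 1 × 10^6 PC-9 cells in Matrigel (1:1). From day 7, once-daily i.p. vehicle or 10 mg/kg compound in sterile water with 0.5% methylcellulose and 0.1% Tween-80, n = 8 per group, for 25 days. Tumor volume and body weight followed, tumors weighed at end.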
For orientation: A xenograft is tissue or cells of one species grown in another, often human tumour cells in immunodeficient mice.

Series [8] concerns the target T2, Pyruvate kinase PKM. In words: Inhibition of PKM2 in human PC9 cells assessed as reduction in beta-catenin phosphorylation incubated for 24 hrs by Western blot analysis. It counts as cell-based. The method, boiled down:
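PC-9 cells seeded at 5 × 10^5 cells/mL; after 24 h given 0–1 µM compound or DMSO for 24 h. Lysates run on 10% SDS-PAGE, transferred to nitrocellulose, probed for PKM2, EGFR, p-STAT3, STAT3, p-β-catenin, β-catenin and β-actin with HRP secondaries, ECL detection.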
(In general: Immunoblotting shows a protein as a band on a membrane.)

Series [9] has as its target T2, Pyruvate kinase PKM. The experiment in a line: Inhibition of PKM2 in human PC9 cells at 0.25 uM using PEP as substrate incubated for 6 hrs by OxiRed probe-based colorimetric analysis. It counts as cell-based. The method, boiled down:
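PC-9 cells seeded at 5 × 10^5 cells/mL, after 24 h given 0.25 µM compound or DMSO for 6 h. Lysate pyruvate kinase activity read with a colorimetric kit measuring H2O2 made from PEP and […] through PK and then pyruvate oxidase. n = 3.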

The test system of series [10] is PC-9. The experiment in a line: Antiproliferative activity against human PC9 cells harboring EGFR mutant assessed as reduction in cell viability incubated for 24 hrs by MTT assay. To be noted: PC-9, 24 h. It counts as functional, cell-based. The method, boiled down: (§3)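 Cells seeded at 3,500 per well in 10% FBS and left overnight, then exposed to test agent or vehicle in 5% FBS for 24 h. MTT added for 1 h, then medium swapped for DMSO and absorbance read at 560 nm. Viability given as percent of vehicle-treated control. Run in triplicate.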

The next series has as its system NCI-H1650. The experiment in a line: Antiproliferative activity against human NCI-H1650 cells harboring EGFR mutant assessed as reduction in cell viability incubated for 24 hrs by MTT assay. The note with it: NCI-H1650, 24 h. It counts as functional, cell-based. In outline: as §3
A general note: Tetrazolium dyes change colour on reduction, which living cells bring about.

A further series has as its system Mus musculus. In words: In vivo inhibition of PKM2 in human PC9 cells xenografted in athymic nude mouse assessed as reduction in STAT3 expression at 10 mg/kg, ip administered once daily for 25 days measured post-last dose by Western blot analysis. Type of series: functional, organism-based. The method, boiled down:
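Tumors from PC-9 xenograft nude mice given 10 mg/kg i.p. daily or vehicle for 25 days (n = 8 per group) were lysed for Western blots of PKM2, EGFR, Stat3 and β-catenin. Bands quantified by ImageJ and normalized to GAPDH.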

T2 sequence (P14618 2-531 limits assumed): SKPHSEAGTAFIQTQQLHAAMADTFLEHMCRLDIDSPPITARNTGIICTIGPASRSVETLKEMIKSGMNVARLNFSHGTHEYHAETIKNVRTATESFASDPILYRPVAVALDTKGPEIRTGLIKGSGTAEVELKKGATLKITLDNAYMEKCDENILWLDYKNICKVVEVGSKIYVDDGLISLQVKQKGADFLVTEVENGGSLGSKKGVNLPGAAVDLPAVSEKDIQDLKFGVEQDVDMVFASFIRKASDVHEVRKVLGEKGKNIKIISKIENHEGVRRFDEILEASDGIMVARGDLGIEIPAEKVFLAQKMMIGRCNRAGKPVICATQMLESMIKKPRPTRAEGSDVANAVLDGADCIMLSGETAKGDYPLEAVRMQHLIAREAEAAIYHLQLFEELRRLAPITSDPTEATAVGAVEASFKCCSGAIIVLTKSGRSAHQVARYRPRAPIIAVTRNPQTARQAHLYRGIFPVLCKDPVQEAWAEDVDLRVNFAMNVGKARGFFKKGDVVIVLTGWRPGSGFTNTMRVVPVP
Alpha-enolase (Homo sapiens), sequence (P06733 whole entry): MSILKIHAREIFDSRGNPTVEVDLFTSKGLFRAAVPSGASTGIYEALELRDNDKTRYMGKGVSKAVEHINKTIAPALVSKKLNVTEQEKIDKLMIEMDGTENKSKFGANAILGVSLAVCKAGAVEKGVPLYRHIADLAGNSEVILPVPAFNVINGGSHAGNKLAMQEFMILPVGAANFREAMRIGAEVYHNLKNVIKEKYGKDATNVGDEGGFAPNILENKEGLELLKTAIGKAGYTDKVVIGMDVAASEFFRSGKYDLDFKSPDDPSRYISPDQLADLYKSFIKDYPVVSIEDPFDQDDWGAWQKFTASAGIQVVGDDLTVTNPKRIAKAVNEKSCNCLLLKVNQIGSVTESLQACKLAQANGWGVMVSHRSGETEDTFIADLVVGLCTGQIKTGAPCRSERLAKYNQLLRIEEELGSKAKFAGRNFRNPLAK

For orientation: IC50 means the midpoint of a concentration-inhibition curve. As for `C#CC(=O)Nc1ccc(-n2nc(CCC(=O)NC)cc2-c2ccc(-c3ccc(C(F)(F)F)cc3)cc2)cc1`, the outcome (in [1]; in series [2]; at Pyruvate kinase PKM [3]; in [4]; in the series on PC-9 [6]) was Active. Further, the inhibition result on Pyruvate kinase PKM [5] and on Pyruvate kinase PKM [8] was “Dose-dependent effect” throughout. In series [7], the Activity entry was “Non-Toxic”. The inhibition entry at Pyruvate kinase PKM [9] and with Mus musculus was “Active” throughout. In addition, the 50% inhibitory concentration (IC50) in the series with PC-9 [10] was 500 nM; in the series with NCI-H1650 it was 200 nM.
